ChEMBL document CHEMBL5223176, “Design, synthesis, docking, and biochemical characterization of non-nucleoside SARS-CoV-2 RdRp inhibitors” (Bioorg Med Chem, 2023)
Calls of active or inactive are those of the source. The calls are words filed in the database; no cut-off is given here.

Experiments:
[1] = Kinetic solubility of the compound in pH 7.4 PBS incubated for 24 hrs by UPLC/MS analysis; format: physicochemical; conditions: buffer, pH 7.4, 24 h
[2] = Metabolic stability in mouse liver microsomes assessed as half life preincubated with microsomes for 15 mins followed by NADPH addition and measured upto 60 mins by LC-MS/MS analysis; format: ADME, Microsome; conditions: time < 75 min
How it was run: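 Compound at 4.6 µM final preincubated 15 min at 37 °C with mouse liver microsomes in 0.1 M Tris-HCl pH 7.4, then NADPH, G6P, G6PDH and MgCl2 added; sampled at 0, 5, 15, 30, 60 min into cold acetonitrile with internal standard. LC-MS/MS with positive ESI; percent remaining versus t = 0; half-life from one-phase decay non-linear regression.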

[3] = Metabolic stability in mouse plasma assessed as half life measured upto 120 mins by LC-MS/MS analysis; format: ADME, cell-free
How it was run: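 Compound at 2 µM final incubated at 37 °C for up to 2 h in mouse plasma with 5 % DMSO; sampled at 0, 5, 15, 30, 60, 120 min into cold acetonitrile with internal standard, centrifuged, supernatant diluted 1:1 with water and quantified by LC-MS/MS.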

HEK293 = test: Cytotoxicity against HEK293 cells assessed as inhibition of cell growth at 100 uM incubated for 24 to 48 hrs by MTT assay; format: toxicity, cell-based; conditions: human, hek293, 100 µM, time 24-48 hrs
How it was run: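 HEK-293 cells grown in DMEM with 2 mM L-glutamine, 10 % heat-inactivated FBS, 1 % penicillin/streptomycin, 37 °C, 5 % CO2; seeded 10,000 cells/well, treated 24 h after seeding for 24 or 48 h, vehicle DMSO 0.5 % final. MTT 0.5 mg/ml for 2 h, formazan dissolved in ethanol, absorbance 570 nm (ref 650 nm); 8 serial dilutions in triplicate, three independent experiments, mean ± SD.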

[4] = biological target: Replicase polyprotein 1ab (Severe acute respiratory syndrome coronavirus 2, UniProt P0DTD1); test: (§1) Inhibition of SARS-CoV-2 RdRp using ATP substrate preincubated with compound for 30 mins followed by substrate addition and measured after 30 mins by Alphascreen microplate reader analysis
[5] = biological target: Replicase polyprotein 1ab (Severe acute respiratory syndrome coronavirus 2) (UniProt P0DTD1); test: as §1; conditions: time 60.0 min
SARS-CoV-2 = test: Antiviral activity against SARS-CoV-2 human/Czech Republic/951/2020 infected in African green monkey Vero cells pretreated […] followed by viral infection and measured after 48 hrs by viral titer reduction assay; format: functional, organism-based; conditions: Severe acute respiratory syndrome coronavirus 2, human/Czech Republic/951/2020, Vero

Row | Structure (SMILES) | Kinetic_solubility [1] | half-life [2] | half-life [3] | also measured
1 | CCCc1c(-c2ccc(O)c(O)c2)oc2cc(O)cc(O)c2c1=O | 13 µM |  |  | 
2 | CCCCOc1c(-c2ccc(O)c(O)c2)oc2cc(O)cc(O)c2c1=O | 156 µM | > 120 min | > 60 min | Activity (HEK293): Non-Toxic
3 | CCCCC(c1ccc(O)c(O)c1)c1cc(=O)c2c(O)cccc2o1 (stereo not drawn) |  |  |  | IC50 [4]: > 100 µM
4 | O=c1cc(-c2ccc(O)c(O)c2)oc2cc(O)cc(O)c12 [LUTEOLIN] |  | > 120 min | > 60 min | 
5 | O=c1cc(C(CCCC(F)(F)F)c2ccc(O)c(O)c2)oc2cccc(O)c12 (stereo not drawn) |  |  |  | inhibition [5]: inactive
6 | O=C(Nc1ccc(O)c(O)c1)c1cc(=O)c2c(O)cccc2o1 | 65 µM | 83 min | 60 min | 
7 | O=c1c(OCCCO)c(-c2ccc(O)c(O)c2)oc2cc(O)cc(O)c12 |  | 90 min | 60 min | Activity (HEK293): Non-Toxic
8 | O=c1cc(Cc2ccc(O)c(O)c2)oc2cccc(O)c12 | 63 µM | > 120 min | > 60 min | 
9 | O=C(Oc1ccc(O)c(O)c1)c1cc(=O)c2c(O)cccc2o1 | < 1 µM |  |  | 
10 | O=c1cc(/C=C/c2ccc(O)c(O)c2)oc2cccc(O)c12 | < 1 µM |  |  | 
11 | O=c1c(O)c(-c2ccc(O)c(O)c2)oc2cc(O)cc(O)c12 [QUERCETIN] |  | 7 min | > 60 min | 
12 | O=C(NCCNC(=S)Nc1ccc(O)c(O)c1)c1cc(=O)c2c(O)cccc2o1 | < 1 µM |  |  | 
13 | Cc1c(-c2ccc(O)c(O)c2)oc2cc(O)cc(O)c2c1=O | 32 µM |  |  | 
14 | O=C(N[C@@H](Cc1ccc(O)cc1)C(=O)O)c1cc(-c2ccccc2)c(=O)n2c1sc1ccc(OC3CCCCC3)cc12 |  |  |  | EC50 (SARS-CoV-2): 650 nM
15 | O=c1c(OCCO)c(-c2ccc(O)c(O)c2)oc2cc(O)cc(O)c12 | 167 µM | > 120 min | > 60 min | Activity (HEK293): Non-Toxic
16 | CCCCc1c(-c2ccc(O)c(O)c2)oc2cc(O)cc(O)c2c1=O | < 1 µM |  |  | IC50 [4]: 6 µM
17 | CC(c1ccc(O)c(O)c1)c1cc(=O)c2c(O)cccc2o1 (stereo not drawn) | 165 µM | > 120 min | > 60 min | Activity (HEK293): Non-Toxic
18 | O=c1cc(CCc2ccc(O)c(O)c2)oc2cccc(O)c12 | 67 µM | > 120 min | > 60 min | 
